What was measured:
[1] = AUClast in C57 Black mouse liver at 10 mg/kg, iv; format: ADME, organism-based; parameters: time 0 - last, route intravenous, dose 10 mg/kg
Procedure, shortened: (§1)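 Male C57BL/6 mice were given a single 10 mg/kg dose either intravenously or orally. The oral and IV solutions were formulated in 10% DMSO, 10% cremaphor and 80% saline. Concentrations in plasma and in the tissues collected were determined after dosing, with n = 3 per route. Values are given as mean ± SEM.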

[2] = AUCinfinity in C57 Black mouse muscle at 10 mg/kg, iv; format: ADME, organism-based, Muscle tissue; parameters: time infinity, route intravenous, dose 10 mg/kg; procedure, shortened: as §1
[3] = AUClast in C57 Black mouse muscle at 10 mg/kg, iv; format: ADME, organism-based, Muscle tissue; parameters: time 0 - last, route intravenous, dose 10 mg/kg; procedure, shortened: as §1
[4] = AUCall in C57 Black mouse muscle at 10 mg/kg, iv; format: ADME, organism-based, Muscle tissue; parameters: dose 10 mg/kg; procedure, shortened: as §1
[5] = Volume of distribution in C57 Black mouse liver at 10 mg/kg, iv; format: ADME, organism-based
Procedure, shortened: (§2)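 Male C57BL/6 mice (n = 3) dosed at 10 mg/kg by IV or oral (PO) route. Dosing solutions were formulated in 10% DMSO, 10% cremaphor and 80% saline. Compound levels were measured in plasma and tissues over time, and values are given as mean ± SEM.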

[6] = Half life in mouse microsomes at 1 uM up to 120 mins by HPLC/MS-MS analysis; format: ADME, Microsome
[7] = Half life in human microsomes at 1 uM up to 120 mins by HPLC/MS-MS analysis; format: ADME, Microsome
[8] = Tmax in C57 Black mouse liver at 10 mg/kg, iv; format: ADME, organism-based; procedure, shortened: as §2
[9] = AUClast in C57 Black mouse liver at 10 mg/kg, po; format: ADME, organism-based; parameters: time 0 - last, route oral, dose 10 mg/kg; procedure, shortened: as §1
[10] = AUClast in C57 Black mouse spleen at 10 mg/kg, iv; format: ADME, organism-based; parameters: time 0 - last, route intravenous, dose 10 mg/kg; procedure, shortened: as §1
[11] = AUCall in C57 Black mouse spleen at 10 mg/kg, iv; format: ADME, organism-based; parameters: dose 10 mg/kg; procedure, shortened: as §1
[12] = Cmax in C57 Black mouse spleen at 10 mg/kg, iv; format: ADME, organism-based; parameters: route intravenous, dose 10 mg/kg; procedure, shortened: as §1
[13] = Tmax in C57 Black mouse spleen at 10 mg/kg, iv; format: ADME, organism-based; procedure, shortened: as §2
[14] = AUClast in C57 Black mouse spleen at 10 mg/kg, po; format: ADME, organism-based; parameters: time 0 - last, route oral, dose 10 mg/kg; procedure, shortened: as §1
[15] = Cmax in C57 Black mouse spleen at 10 mg/kg, po; format: ADME, organism-based; parameters: route oral, dose 10 mg/kg; procedure, shortened: as §1
[16] = Volume of distribution in C57 Black mouse kidney at 10 mg/kg, iv; format: ADME, organism-based; procedure, shortened: as §2
[17] = AUCall in C57 Black mouse kidney at 10 mg/kg, iv; format: ADME, organism-based; parameters: dose 10 mg/kg; procedure, shortened: as §1
[18] = AUClast in C57 Black mouse kidney at 10 mg/kg, iv; format: ADME, organism-based; parameters: route intravenous, time 0 - last, dose 10 mg/kg; procedure, shortened: as §1
[19] = Cmax in C57 Black mouse kidney at 10 mg/kg, iv; format: ADME, organism-based; parameters: route intravenous, dose 10 mg/kg; procedure, shortened: as §1
[20] = Half life in C57 Black mouse kidney at 10 mg/kg, iv; format: ADME, organism-based; procedure, shortened: as §2
[21] = AUCinfinity in C57 Black mouse kidney at 10 mg/kg, po; format: ADME, organism-based; parameters: route oral, time infinity, dose 10 mg/kg; procedure, shortened: as §1
[22] = AUClast in C57 Black mouse kidney at 10 mg/kg, po; format: ADME, organism-based; parameters: time 0 - last, route oral, dose 10 mg/kg; procedure, shortened: as §1
C2C12 = experiment: Induction of glucose uptake in mouse C2C12 cells assessed as [3H]2-deoxyglucose uptake preincubated for 16 hrs followed by followed by [3H]2-deoxyglucose addition and measured after 10 mins by liquid scintillation counting method; format: functional
Procedure, shortened: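 C2C12 mouse myoblasts were grown in high-glucose DMEM with 10% FBS. At 80% confluence they were differentiated into myotubes with 2% horse serum. Myotubes were exposed to compound (10 µM) for 16 h in medium with 0.1% horse serum, then washed with KRB pH 7.4 and given 1 µCi/mL [3H]-2-deoxyglucose for 10 min at 37 °C. After ice-cold washes and 0.1% SDS lysis, scintillation counts were normalised to BCA protein. Results are fold change vs DMSO, mean ± SEM, one-way ANOVA.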

[23] = Inhibition of NADH:ubiquinone oxidoreductase in rat liver mitochondria incubated for 3 mins
[24] = Intrinsic clearance in mouse microsomes at 1 uM up to 120 mins by HPLC/MS-MS analysis; format: ADME, Microsome
[25] = Half life in mouse hepatocytes at 1 uM up to 120 mins by HPLC-MS/MS analysis; format: ADME, cell-based, Hepatocyte
[26] = Intrinsic clearance in human hepatocytes at 1 uM up to 120 mins by HPLC-MS/MS analysis; format: ADME, cell-based, Hepatocyte; conditions: 2 h
[27] = Protein binding human serum at 1 uM after 60 to 120 mins by HPLC-MS/MS analysis; format: ADME, cell-free; conditions: time 60-120 min, read-out: PB (converted)
[28] = Cmax in C57 Black mouse plasma at 10 mg/kg, po; format: ADME, organism-based; parameters: route oral, dose 10 mg/kg; procedure, shortened: as §1
[29] = Half life in C57 Black mouse plasma at 10 mg/kg, iv; format: ADME, organism-based; procedure, shortened: as §2
[30] = AUClast in C57 Black mouse plasma at 10 mg/kg, iv; format: ADME, organism-based; parameters: route intravenous, time 0 - last, dose 10 mg/kg; procedure, shortened: as §1
[31] = AUCall in C57 Black mouse plasma at 10 mg/kg, iv; format: ADME, organism-based; parameters: dose 10 mg/kg; procedure, shortened: as §1
[32] = AUCinfinity in C57 Black mouse plasma at 10 mg/kg, iv; format: ADME, organism-based; parameters: route intravenous, time infinity, dose 10 mg/kg; conditions: in vivo; procedure, shortened: as §1
[33] = Volume of distribution in C57 Black mouse plasma at 10 mg/kg, iv; format: ADME, organism-based; procedure, shortened: as §2
[34] = Tmax in C57 Black mouse brain at 10 mg/kg, iv; format: ADME, organism-based; procedure, shortened: as §2
[35] = Cmax in C57 Black mouse brain at 10 mg/kg, iv; format: ADME, organism-based; parameters: route intravenous, dose 10 mg/kg; procedure, shortened: as §1
[36] = AUClast in C57 Black mouse brain at 10 mg/kg, iv; format: ADME, organism-based; parameters: time 0 - last, route intravenous, dose 10 mg/kg; procedure, shortened: as §1
[37] = AUCinfinity in C57 Black mouse brain at 10 mg/kg, iv; format: ADME, organism-based; parameters: time infinity, route intravenous, dose 10 mg/kg; procedure, shortened: as §1
[38] = Lipophilicity, logP of compound; format: physicochemical; conditions: octanol/water
[39] = Volume of distribution in C57 Black mouse muscle at 10 mg/kg, iv; format: ADME, organism-based, Muscle tissue; procedure, shortened: as §2
CYP1A2 = target: T1, CYP1A2 (Homo sapiens, UniProt P05177); experiment: Inhibition of human CYP1A2 using fluorogenic substrate incubated for 60 mins in presence of NADPH by fluorescence assay relative to control; format: ADME; conditions: probe fluorogenic substrate
T1 sequence (P05177 whole entry): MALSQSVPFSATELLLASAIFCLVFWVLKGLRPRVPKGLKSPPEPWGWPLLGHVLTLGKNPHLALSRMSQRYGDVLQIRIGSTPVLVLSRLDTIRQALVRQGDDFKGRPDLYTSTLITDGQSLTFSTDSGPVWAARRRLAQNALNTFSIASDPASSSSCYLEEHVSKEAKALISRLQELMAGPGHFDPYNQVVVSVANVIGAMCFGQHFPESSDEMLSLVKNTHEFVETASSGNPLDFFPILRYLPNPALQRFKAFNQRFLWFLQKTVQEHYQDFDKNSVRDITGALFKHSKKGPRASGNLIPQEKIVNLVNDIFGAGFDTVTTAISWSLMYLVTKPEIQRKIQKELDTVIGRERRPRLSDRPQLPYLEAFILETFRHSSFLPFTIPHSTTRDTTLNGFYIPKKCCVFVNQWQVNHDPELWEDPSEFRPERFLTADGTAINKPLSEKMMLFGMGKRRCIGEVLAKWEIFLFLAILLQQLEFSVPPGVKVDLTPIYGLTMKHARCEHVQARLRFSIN
Procedure, shortened: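 Baculosomes each expressing a single cDNA-derived human P450 isozyme were incubated with compound at 10 µM, a fluorogenic substrate and NADPH. Incubation was at 37 °C for at least 60 min before fluorescence was read, n = 3.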

[40] = Toxicity in C57BL/6 mouse at 10 mg/kg, iv or po; format: organism-based; conditions: in vivo

AUC(0-t) [1]: 487 ng·h/mL
AUC(0-inf) [2]: 107 ng·h/mL
AUC(0-t) [3]: 77.3 ng·h/mL
AUC [4]: 77.3 ng·h/mL
Vd [5]: 3.06 L/kg
half-life at 1 µM [6]: 6 min
half-life at 1 µM [7]: 12 min
Tmax [8]: 1.8 min
AUC(0-t) [9]: 4050 ng·h/mL
AUC(0-t) [10]: 463 ng·h/mL
AUC [11]: 463 ng·h/mL
Cmax [12]: 587 ng/mL
Tmax [13]: 1.8 min
AUC(0-t) [14]: 1260 ng·h/mL
Cmax [15]: 1100 ng/mL
Vd [16]: 3.06 L/kg
AUC [17]: 320 ng·h/mL
AUC(0-t) [18]: 320 ng·h/mL
Cmax [19]: 552 ng/mL
half-life [20]: 45.6 min
AUC(0-inf) [21]: 1280 ng·h/mL
AUC(0-t) [22]: 1220 ng·h/mL
IC50 [23]: 27 µM
microsomal CLint at 1 µM [24]: 226 µL/min/mg
half-life at 1 µM [25]: 126 min
CLH [26]: 346 µL/min
fraction unbound at 1 µM [27]: 0.0052
Cmax [28]: 787 ng/mL
half-life [29]: 27 min
AUC(0-t) [30]: 240 ng·h/mL
AUC [31]: 240 ng·h/mL
AUC [32]: 244 ng·h/mL
Vd [33]: 1.69 L/kg
Tmax [34]: 1.8 min
Cmax [35]: 1030 ng/mL
AUC(0-t) [36]: 246 ng·h/mL
AUC(0-inf) [37]: 253 ng·h/mL
logP [38]: 4.79
Vd [39]: 7.13 L/kg
inhibition at 1 h (CYP1A2): 53.7%
Structure (SMILES): O=C(CCCc1cccs1)N1CCN(c2ccc(C(F)(F)F)cc2)CC1
fold change (FC) (C2C12): 2.57
Activity [40]: Non-Toxic
